A value given as a limit tells only on which side of the number the result lay.

From ChEMBL document CHEMBL1152715, “13-Methyl-substituted des-C,D analogs of (20S)-1alpha,25-dihydroxy-2-methylene-19-norvitamin D3 (2MD): synthesis and biological evaluation” (Bioorg Med Chem, 2009) come the findings set out here.

For assay [1], the target named is T1, Vitamin D3 receptor (Rattus norvegicus, UniProt P13053).
T1 sequence (P13053 whole entry): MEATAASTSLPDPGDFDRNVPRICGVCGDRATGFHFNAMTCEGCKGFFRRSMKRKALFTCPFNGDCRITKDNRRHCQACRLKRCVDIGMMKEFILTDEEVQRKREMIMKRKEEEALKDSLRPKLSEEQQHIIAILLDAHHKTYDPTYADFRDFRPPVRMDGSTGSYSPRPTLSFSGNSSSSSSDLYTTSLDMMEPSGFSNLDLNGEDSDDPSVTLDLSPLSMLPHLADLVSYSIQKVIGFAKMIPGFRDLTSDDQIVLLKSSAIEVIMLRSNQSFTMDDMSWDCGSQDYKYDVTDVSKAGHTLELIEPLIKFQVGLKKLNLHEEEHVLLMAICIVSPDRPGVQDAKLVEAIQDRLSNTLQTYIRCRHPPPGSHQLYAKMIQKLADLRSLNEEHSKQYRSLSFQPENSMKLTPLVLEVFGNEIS
The experiment in a line: Displacement of [3H]1-alpha,25-(OH)2D3 from rat recombinant full length VDR. In a few lines:
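It was incubated overnight on ice with 1 nM (final) [3H]1α,25-(OH)2D3 plus unlabeled competitor, ethanol <10%. Bound ligand was collected on hydroxylapatite, washed and scintillation counted. […] Runs were in duplicate.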
A general note: In a radioligand displacement assay an active substance lowers the binding of a labelled ligand.

The test system of assay [2] is HL-60. Description: Induction of cell differentiation of human HL60 cells to monocytes by NBT reduction assay. Format: functional, cell-based.
Assay [3] has as its target T1, Vitamin D3 receptor. Description: Activity at VDR in rat ROS 17/2.8 cells assessed as transcriptional activation of 24-hydroxylase gene promoter after 16 hrs by luciferase reporter gene assay. The class given is cell-based. An outline of the steps: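 ROS 17/2.8 rat osteosarcoma cells stably transfected with a 24-hydroxylase promoter–luciferase reporter were dosed over a concentration range and harvested 16 h later. Luciferase was read on a luminometer.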

The subject of assay [4] is HL-60. The experiment in a line: Ratio of EC50 of drug to EC50 of 1-alpha,25-(OH)2D3 for induction of cell differentiation of human HL60 cells to monocytes by NBT reduction assay.
The subject of assay [5] is Rattus norvegicus. The experiment in a line: Effect on bone calcium mobilization in vitamin D-deficient weanling rat assessed as increase in serum calcium level at 1.9 ug/kg, ip administered as 7 consecutive daily doses measured 24 hrs after last dose relative to untreated control. The class given is functional. In a few lines:
(§1)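 Weanling male rats were fed a 0.47% Ca diet for 1 week, then a 0.02% Ca diet for 3 weeks. In the final week they received daily intraperitoneal doses for 7 days in 0.1 mL propylene glycol/ethanol (95:5); controls got vehicle. There were 5–6 rats per group. Serum Ca and the intestinal serosal/mucosal Ca ratio were compared with vehicle.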

In assay [6] the test system is Rattus norvegicus. The experiment in a line: Effect on bone calcium mobilization in vitamin D-deficient weanling rat assessed as increase in serum calcium level at 5.7 ug/kg, ip administered as 7 consecutive daily doses measured 24 hrs after last dose relative to untreated control. Format: functional. An outline of the steps:
as §1

In assay [7] the test system is Rattus norvegicus. Description: Effect on bone calcium mobilization in vitamin D-deficient weanling rat assessed as increase in serum calcium level at 22.8 ug/kg, ip administered as 7 consecutive daily doses measured 24 hrs after last dose relative to untreated control. The class given is functional. In a few lines: as §1
The test system of assay [8] is Rattus norvegicus. The experiment in a line: Effect on bone calcium mobilization in vitamin D-deficient weanling rat assessed as increase in serum calcium level at 5.5 ug/kg, ip administered as 7 consecutive daily doses measured 24 hrs after last dose relative to untreated control. The class given is functional. An outline of the steps: as §1
Assay [9] deals with Rattus norvegicus. Description: Effect on bone calcium mobilization in vitamin D-deficient weanling rat assessed as increase in serum calcium level at 55 ug/kg, ip administered as 7 consecutive daily doses measured 24 hrs after last dose relative to untreated control. The class given is functional. An outline of the steps: as §1
Assay [10] relates to Rattus norvegicus. The experiment in a line: Effect on bone calcium mobilization in vitamin D-deficient weanling rat assessed as increase in serum calcium level at 165 ug/kg, ip administered as 7 consecutive daily doses measured 24 hrs after last dose relative to untreated control. The class given is functional. In a few lines: as §1
Assay [11] has as its system Rattus norvegicus. Description: Effect on calcium transport in vitamin D-deficient weanling rat intestine assessed as increase in ratio of serosal to mucosal calcium level at 5.5 ug/kg, ip administered as 7 consecutive daily doses measured 24 hrs after last dose. The class given is functional. In a few lines: as §1
The test system of assay [12] is Rattus norvegicus. The experiment in a line: Effect on calcium transport in vitamin D-deficient weanling rat intestine assessed as increase in ratio of serosal to mucosal calcium level at 55 ug/kg, ip administered as 7 consecutive daily doses measured 24 hrs after last dose. The class given is functional. An outline of the steps: as §1
In assay [13] the test system is Rattus norvegicus. Description: Effect on calcium transport in vitamin D-deficient weanling rat intestine assessed as increase in ratio of serosal to mucosal calcium level at 165 ug/kg, ip administered as 7 consecutive daily doses measured 24 hrs after last dose. Format: functional. An outline of the steps: as §1

As usually defined, the Ki is the dissociation constant of the complex between target and ligand, obtained from inhibition or displacement. The EC50 is the concentration at which the effect is half-maximal. Take `C=C1[C@H](O)CC(=C/C=C/C/C(C)=C/[C@@H](C)CCCC(C)(C)O)C[C@H]1O`: the Ki in [1] amounted to 60 nM. In addition, the EC50 in assay [2] is more than 1000 nM; in assay [3], more than 100 nM. Besides, the “Ratio EC50” value in assay [4] is more than 333.

As for `C=C1[C@H](O)CC(=C/C=C/CCC[C@@H](C)CCCC(C)(C)O)C[C@H]1O`, the Ki in [1] amounted to 50 nM. For the same compound, the EC50 worked out at 300 nM in [2] and 50 nM in assay [3]. The “fold change (FC)” value was -0.2 in assay [5], 0.1 in assay [6] and 0.2 in assay [7]. Also, in [4], the “Ratio EC50” value is 100.

With `C=C1[C@H](O)CC(=C/C=C/C[C@H](C)C[C@@H](C)CCCC(C)(C)O)C[C@H]1O`, the Ki in assay [1] was determined as 30 nM. The results for the EC50 in [2] and in assay [3] were 6 nM and 3 nM, respectively. Besides, in [4], the “Ratio EC50” value amounted to 2.

As to `C=C1[C@H](O)CC(=C/C=C\C/C(C)=C/[C@@H](C)CCCC(C)(C)O)C[C@H]1O`, in [1], the Ki was more than 1000 nM. The EC50 is more than 1000 nM in assay [2] and more than 100 nM in assay [3]. The “Ratio EC50” value in [4] was more than 333.

Consider `C=C1[C@H](O)CC(=C/C=C/C[C@@H](C)C[C@@H](C)CCCC(C)(C)O)C[C@H]1O`, for which, in assay [1], the Ki amounted to 10 nM. The EC50 in [2] is 300 nM; in assay [3], 90 nM. For the same compound, the figures for the fold change (FC) in [8], in [9] and in [10] were -0.2, -0.2 and -0.1, respectively. Further, the Ratio in assay [11] is reported as 0.4; in assay [12] it was -0.5; in assay [13], -0.9. Besides, the “Ratio EC50” value in [4] turned out to be 100.
